{"data": "Measured values from different studies", "target": "Mitogen-activated protein kinase kinase kinase 3 (MAP3K3, Homo sapiens, UniProt Q99759)", "Sequence (Q99759 1-626, as in one of the studies)": "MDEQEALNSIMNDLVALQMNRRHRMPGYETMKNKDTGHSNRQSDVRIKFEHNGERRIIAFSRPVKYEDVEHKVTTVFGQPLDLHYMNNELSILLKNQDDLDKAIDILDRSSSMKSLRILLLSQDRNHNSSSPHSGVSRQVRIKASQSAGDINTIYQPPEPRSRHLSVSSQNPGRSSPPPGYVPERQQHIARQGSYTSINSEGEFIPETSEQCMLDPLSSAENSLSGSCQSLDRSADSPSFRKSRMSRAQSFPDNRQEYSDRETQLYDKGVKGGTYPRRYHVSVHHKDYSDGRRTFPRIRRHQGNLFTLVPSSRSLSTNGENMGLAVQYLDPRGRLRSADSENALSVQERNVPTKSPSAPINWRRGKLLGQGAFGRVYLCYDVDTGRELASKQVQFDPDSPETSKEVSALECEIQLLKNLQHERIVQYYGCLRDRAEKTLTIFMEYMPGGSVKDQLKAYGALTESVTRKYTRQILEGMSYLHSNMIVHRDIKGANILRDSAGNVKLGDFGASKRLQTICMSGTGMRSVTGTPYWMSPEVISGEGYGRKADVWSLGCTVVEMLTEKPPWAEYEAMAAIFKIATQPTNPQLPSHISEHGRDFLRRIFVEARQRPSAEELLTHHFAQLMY", "note": "Each line is one published result; the experiments were not run side by side."}
{"SMILES": "COc1ncccc1-c1cnn2ccc(N3CCN(C(=O)OC(C)C)CC3)nc12", "assay": "binding, competition with immobilised ligand", "conditions": "1 µM", "quantity": "remaining binding", "result": "100%"}
{"SMILES": "Cn1cc(-c2cc(F)cc(N3CCn4c(cc5c4CCCC5)C3=O)c2CO)cc(Nc2ccc(N3CCN(C4COC4)CC3)cn2)c1=O", "assay": "enzyme activity, inhibitor", "conditions": "0.1 µM", "quantity": "inhibition", "result": "1%"}
{"SMILES": "Nc1ncc(-c2nc(N3CCOCC3)nc(N3CCOCC3)n2)c(C(F)F)n1", "assay": "binding, competition with immobilised ligand", "conditions": "10 µM", "quantity": "remaining binding", "result": "72%"}
{"SMILES": "CC(C)(C)c1cc(C=C(C#N)C#N)cc(Br)c1O", "assay": "enzyme activity, inhibitor", "conditions": "0.5 µM", "quantity": "remaining activity", "result": "118%"}
{"SMILES": "COCc1c(-c2cc3cc(C)cc(OC)c3s2)c2c(N)ncnn2c1CN1CCNC(=O)C1", "assay": "cell-free assay, competition with immobilised ligand", "conditions": "1 µM", "quantity": "inhibition", "result": "95.3%"}
{"SMILES": "Cn1cncc1[C@@](O)(COc1ccc(C#N)cc1-c1ccc(OC(F)(F)F)cc1)c1ccc(C#N)cc1", "assay": "cell-free assay, competition with immobilised ligand", "conditions": "1 µM", "quantity": "remaining binding", "result": "81%"}
{"SMILES": "O=c1[nH]c2ccccc2n1C1CCN(Cc2ccc(-c3[nH]c4cc5ncnc5cc4nc3-c3ccccc3)cc2)CC1", "assay": "cell-free assay", "conditions": "0.5 µM", "quantity": "remaining signal", "result": "101%"}
{"SMILES": "Cc1nn(C)cc1-c1nc2c(N3CCN(Cc4ccc(Cl)cc4)CC3)c(Cl)cnc2[nH]1", "assay": "binding, competition with immobilised ligand", "conditions": "1 µM", "quantity": "remaining binding", "result": "91%"}
{"SMILES": "Cn1cc(-c2cccc(N3CCc4c(sc5c4CC(C)(C)C5)C3=O)c2CO)cc(Nc2ccncn2)c1=O", "assay": "enzyme activity, inhibitor", "conditions": "1 µM", "quantity": "inhibition", "result": "3%"}
